Source: PubChem BioAssay
An excerpt weighted towards active compounds, which were near 3.8% of everything screened.
Measles CPE – compounds protecting cells from measles virus cytopathic effect, primary screen, measles RdRp inhibitor project, single point, MLSMR library, absorbance | Measles virus-infected cells, CPE protection | AID 841, 2007 | 1.5% of 140,000 active | protection (pct of control), % at 4 µM; in the data active = protection mostly above about 24%, no sharp cut-off; inactive = mostly below about 26%
Yeast lifespan up – compounds extending yeast replicative lifespan, primary screen, S. cerevisiae, OD615. inhibition of the nicotinamide effect, % at 10 µM. 0.68% of 130,000 active. S. cerevisiae growth with nicotinamide; deaD strain in restrictive glucose medium;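 active = inhibition above a set limit, placed 3 SD over the median of all compounds, cut at about 26% in these data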;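 also: 0% = nicotinamide-treated wells and 100% = cells grown without nicotinamide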
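System: DeaD-strain S. cerevisiae / Buffer or medium: CSMM-D, restrictive glucose (dextrose) synthetic minimal medium / Probe or stimulus: nicotinamide, 1.5 mM, co-present with compound / Compound: one concentration, 10 µM, DMSO 0.25% / Incubation: 48 h compound exposure at 30 °C, humidified / Technique: optical density (absorbance) at 615 nm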
RAM network inh – inhibitors of the yeast RAM network, primary screen, dse1pr::URA3 reporter, 5-FOA selection | S. cerevisiae dse1pr::URA3 reporter, 5-FOA growth OD615, 2 d; analog-sensitive cbk1-as2 kinase mutant strain | inhibition, % at 50 µM | 1.8% of 190,000 active | AID 868, 2007;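 active = inhibition above a set limit, 3 SD over mean compound inhibition, cut at about 8.4% in these data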;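 also: 0% = DMSO-only wells with no growth and 100% = 10 µM 1-NA-PP1 full growth; inhibition rescues growth on 5-FOA so higher OD means more RAM inhibition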
BB579 growth dn – growth inhibitors of yeast BB579 in restrictive medium, primary screen, yeast lifespan-shortening project, S. cerevisiae; AID 804, 2007; OD615, 48 h; 0.51% of 140,000 active; inhibition, % at 10 µM;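 active = inhibition above a set limit, 3 SD over the mean compound inhibition, cut at about 44% in these data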
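Assay system: S. cerevisiae DeaD strain BB579 yeast. Medium: CSMM-D restrictive synthetic medium containing dextrose (glucose). Times: 4 h cell preincubation, 48 h compound exposure, 30 °C humidified. Signal: OD615 turbidity measurement. Benchmarks: positive control amphotericin B 10 µg/mL.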
sdo1 growth – growth rescue of sdo1-depleted yeast, primary screen, S. cerevisiae, bone marrow failure model; AID 817, 2007; 0.21% of 140,000 active; S. cerevisiae sdo1-depleted JHY4D growth rescue, OD600 30 h; hits give high values; pdr5 snq2 efflux-pump mutant strain; z-score at 10 µM;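 active = z-score above 3 at both the 24 hr and the 30 hr optical density reads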;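 also: z-score against mean and SD of all compound wells on the same plate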
* = called active by the depositor; / = not tested or not shown; [ ] = another dose, or the depositor's remark.

SMILES | Measles CPE | Yeast lifespan up | RAM network inh | BB579 growth dn | sdo1 growth
COc1ccc2c(c1O)C(=O)c1ccccc1C2=O | / | / | 2 | / | /
CCCn1c(NC(=O)C2COc3ccccc3O2)nc2ccccc21 (stereo not given) | 15 | -12 | 8.6* | -61 | -2.5
CCC1SC2=NC(C)=C(C(=O)OCCOC)C(/C=C/c3ccccc3OC)N2C1=O (stereo not given) | 54* | 2 | 4 | -53 | -0.02
Cc1ccnc(NC(=O)CCC2COc3ccccc3O2)c1 (stereo not given) | 41* | -24 | 1 | -44 | -0.39
CC1CN(CC(O)COC(c2ccccc2)c2ccccc2)CC(C)O1 (stereo not given) | 31* | -1 | 1 | -23 | 1.2
COC(=O)C1=C(NC(=O)CCCCl)CCS1 | 50* | -6 | -1 | -22 | 0.04
COc1cc(S(=O)(=O)N(Cc2cccs2)CC2CCCO2)ccc1-n1cnnn1 (stereo not given) | 0 | -4 | 4 | -19 | -0.22
CCN1C(=O)/C(=C/c2ccc(C)s2)SC1=Nc1ccc(OC)cc1 | 8 | -11 | 9.1* | -26 | -1.4
Cn1c(CO)c(-c2ccccc2)c2cc([N+](=O)[O-])ccc21 | 37* | -13 | 4 | -89 | -2
CN(C)C(=O)CSc1nc(SCC(=O)N(C)C)n(-c2ccccc2)n1 | 28 | -20 | 0 | -36 | 0.12
Cc1ccc2nc(NC3=NC(CC(=O)O)C(=O)N3)nc(C)c2c1 (stereo not given) | / | / | 0 | / | /
O=[N+]([O-])c1ccc(COc2cccc(CNc3ccc(F)cc3)c2)cc1 | 8 | 0 | 9.9* | -27 | -0.76
Nc1nc(SCC(=O)NCc2ccc3c(c2)OCO3)n[nH]1 | / | / | 0 | / | /
COc1cc2c(cc1OC)C(COc1ccc3c(C)cc(=O)oc3c1)N(C(=O)c1ccco1)CC2 (stereo not given) | 5 | -2 | 6 | -45 | -0.17
CCc1nc(Nc2ccc3c(c2)OCO3)c2oc3ccccc3c2n1 | 57* | -30 | 1 | -57 | -1.5
CC1CN(C(=S)SCCN2C(=O)CCC2=O)CC(C)O1 (stereo not given) | / | / | 1 | / | /
C=C(C)CN(CC)C(=O)COc1ccc(S(=O)(=O)Nc2ccc(OC)cc2)cc1 | 8 | 108* | 4 | 3 | 0.58
Nc1c(Cl)ncnc1N/N=C/c1ccc2ccccc2n1 | 12 | 19 | 0 | -7 | -1.2
Cc1cccc(-c2nnc3sc(-c4ccccc4C)nn23)c1 | 6 | -8 | 0 | 44* | -3.1
O=C1/C(=N/n2cnnc2)c2ccccc2N1Cc1ccccc1 | 4 | 39* | 3 | -42 | -0.02
O=Nc1ccc(NOC(=O)c2ccccc2Br)cc1 | 28* | -2 | 3 | -32 | -1.3
CCOC(=O)C1=C(C)NC2=C(C(=O)C(C(=O)OCC)C(c3ccccc3OC)C2)C1c1ccccn1 (stereo not given) | 4 | -21 | -1 | -23 | -1
CCCCNC(=O)c1onc(CCl)c1C(=O)OC | 6 | -13 | 0 | -20 | 0.16
CN(C)c1ccc(N=C/C=C2/N(C)c3ccccc3C2(C)C)cc1 | 12 | -1 | 1 | -1 | 1.8
COc1ccccc1NS(=O)(=O)c1cc([N+](=O)[O-])ccc1N/N=C/c1c[nH]c2ccccc12 | 3 | -1 | 10* | 5 | -2.2
SMILES | Measles CPE | Yeast lifespan up | RAM network inh | BB579 growth dn | sdo1 growth
COc1ccc(-c2cc(-c3ccccc3O)[nH]n2)cc1 | 14 | -13 | -1 | 76* | -1.9
O=C(Nc1ccc2c(c1)OCO2)C1CCN(S(=O)(=O)c2ccc3c(c2)OCCO3)CC1 | 13 | -10 | 5 | -29 | -0.27
COc1ccccc1NS(=O)(=O)c1ccc(N/N=C/c2c(C)nn(-c3ccccc3)c2N2CCCC2)c([N+](=O)[O-])c1 | 10 | 2 | 9.6* | -45 | 1.8
CCN(CC)S(=O)(=O)c1ccc(OC)c(NC(=S)Nc2cc(C)ccc2C)c1 | 9 | -4 | 2 | -4 | -0.35
C=CCn1c(SCC(=O)Nc2ccc(NC(=O)c3ccco3)c(OC)c2)nnc1-c1ccncc1 | 2 | -11 | 3 | -5 | 0.28
COc1cccc(-c2nnc3sc(-c4ccccc4)nn23)c1 | 6 | / | 8.9* | -17 | -2.1
Cc1ccc(C(=O)c2ccccc2C(=O)OCC(=O)Nc2cccc([N+](=O)[O-])c2)cc1 | 32 | -4 | 6 | -28 | -0.54
CCOC(=O)C1=C(C)NC(SCC(=O)OC)=C(C#N)C1c1ccc(C(=O)OC)cc1 (stereo not given) | 12 | 5 | 11* | -3 | 0.51
COCCCNC(=O)CCc1ccc(S(=O)(=O)Nc2ccc(C)cc2)cc1 | 8 | -3 | 0 | -11 | -0.36
CCOC(CCNC(=O)c1cn(-c2cccc(C)n2)cn1)OCC | 34* | -16 | 4 | -18 | 1
O=Cc1cccn1-c1ccc(O)cc1 | / | / | 0 | / | /
CCNC(=S)N1CCN(CC)CC1 | / | / | 4 | / | /
COc1ccccc1C1N(c2ccc(Cl)cc2)C(=O)C2CCCN21 (stereo not given) | 6 | 4 | 1 | -73 | 0.85
CCC(CC)=C(C#N)C(=O)NC1CCCCC1 | 6 | 4 | 0 | -21 | -0.27
CC(C)(C)C1CCc2[nH]nc(C(=O)O)c2C1 (stereo not given) | 22 | 62* | 1 | -33 | 0.42
CC(C)COC(=O)c1ccc2c(c1O)C(=O)c1ccccc1C2=O | 8 | -8 | 8.8* | -26 | -1.9
N=c1c2ccccc2nnn1-c1ccc(C(F)(F)F)cc1 | / | / | 4 | / | /
COC(=O)c1cccc(NC(=O)c2nn(C(C)C)c(=O)c3ccccc23)c1 | 2 | -4 | 2 | -29 | -0.57
Cn1c(CCCCCN)nc2ccccc21 | 7 | 30* | 2 | -1 | 1.6
O=C(CSc1nc2cc(Cl)ccc2c(=O)n1Cc1ccco1)Nc1ccc(S(=O)(=O)N2CCOCC2)cc1 | 23 | 3 | 9.1* | -44 | -0.07
Cc1ccc(CSCCNC(=O)/C=C/c2ccc(Cl)cc2)cc1 | 30 | -6 | 1 | -42 | -0.67
CCC(CC)C(=O)Nc1cccc(SC)c1 | / | / | -1 | / | /
O=C(CSc1nc(-c2ccccc2Cl)ns1)c1ccc(Cl)cc1 | 18 | -2 | 11* | -28 | -0.09
CC1(C)NC(=O)N(CC(O)COc2cc3ccccc3cc2C(=O)N2CCCCC2)C1=O (stereo not given) | 2 | -14 | 0 | 18 | 0.47[9.2 µM]
O=C(COC(=O)c1cccc(Cl)c1)Nc1cc(Cl)ccc1Oc1ccccc1 | 3 | 13 | 10* | -50 | 1.1
Cc1occc1-c1nnc(SCC(=O)c2ccc(F)cc2)n1Cc1ccco1 | 4 | -2 | 1 | -24 | -1.4
O=C(Cc1ccccc1F)Nc1nc(-c2cccs2)cs1 | 57* | -23 | 8 | 1 | -1.9
COC(=O)c1c(NC(C)=O)sc(Cc2ccccc2)c1C | 15 | -10 | 6 | -27 | -1.6
